The chains are these.
B1: tRNA (parent)
chain: GUUCCGUUGGCGUAAUGGUAACGCGUCUCCCUCCUAAGGAGAAGACUGCGGGUUCGAGUCCCGUACGGAACG

This sample holds only a part of the variants without activity. A value given as a limit tells only on which side of the number the result lay.

Here are results for 38 variants from the RNAGym collection of RNA variant scans (doi:10.1126/science.aae0568).

The data set covers variants of B1. In words: yeast fitness relative to wild type (ratio to wild type); higher = fitter; tRNA-Arg(CCU), competitive growth, 37 C, YPD. In short, it runs like this:
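Start and end populations of a pooled competition were compared by 100-nucleotide paired-end sequencing of gene amplicons. The Saccharomyces cerevisiae strains carried tRNA-Arg(CCU) gene variants at the native genomic locus, synthesised with a 3% per-site mutation rate at 69 sites, and competed in YPD at 37°C for 24 hours in six parallel replicates. Darwinian fitness relative to wild type was based on the change in genotype frequencies. Genotypes required ≥ 100 starting reads, and estimates < 0.5 were set to 0.5.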
In the case of GCUCCGUUGGCGUAAUGGUAACGCGUCUCCCUCCUAAGGAGAAGACUGCGGGUUCGAGUCCCGUACGGAGCG [U2C A70G], the yeast fitness came to 0.945. As for GUUCCGUUGGCGUAAUGGUAACGCGUCCCCCUCCUAAGGAGAAGACUGCGGGUGCGAGUCCCGUACGGAUCG [U28C U54G A70U], the yeast fitness was at most 0.5. Then GUUCCGUUGGCGUAAUGGUAACGCCUCUUUCUCCCAAGGCGAAGACUGCGGGUUCGAGUCCCGUACGGAACG [G25C C29U C30U U35C A40C], with at most 0.5; and GUUCCGUUGGCGUAAUGGUUAGGCGUCUCCCUCCUAAGGAGAAGACCGCGGGUUCGAGUCCCGUACGGAACG [A20U C22G U47C], with at most 0.5; and GUUCCGUUGGCGUAAUGGUAACGCGUCUCCCUCCUAGGGAGAAAACUGCGGGUUCGAGUCCCGUACGGUACG [A37G G44A A69U], with 0.525. Then GUUCCGUUGGCGUAUUGGUAACAGGUCUUCCUCCUAAGGAGAAGACUGCGGGUUCGAGUCACGUACGGGACG [A15U G23A C24G C29U C61A A69G], with at most 0.5. Consider GUUCCGUUGGAGUAAUGGUAACGCGUCUCCCACCUAAGGAGAAGACUGCGGGUUCGAGUCCCGUACGGAUCG [C11A U32A A70U], for which the yeast fitness was at most 0.5. For GUUCCGUUGGCGUAAUGGUAACGCGUCUCCCUCAUAAGGAGAAGACUGCGGGUACGAGUCCCGUACAGAACG [C34A U54A G67A], the yeast fitness is at most 0.5.

As to GUACCGUUGGCGUAAUGGUAACGCGUCUCCCUCUUAAGGAGAAGACUGCGGGUUCGAGUCCCGUACGGAACG [U3A C34U], the yeast fitness worked out at 0.735.

With GUUCCGUUGGCGUAAUGGAAAUGCGUCUCCCUCCUACCGAGAAGACUGCGGGUUCGAGUCCCGUACGGAACG [U19A C22U A37C G38C], the yeast fitness worked out at 0.516.

Regarding GUUCCGUUGGCGUAAUGGUAACGCGUCUAUCUCCUAAGGAGAAGACUGCGGGUUCGAGUCCCGUACGGAACG [C29A C30U], the yeast fitness was 0.689. Next, GUCCCGUUGGCGUAAUGGUAACGCGUCUCCUUCCUAAGGAGAAGUCUGCGGGUUCGAGUCCCGUACGGAACG [U3C C31U A45U]: 0.718; GUUCAGUUGGCGUAAUGGUACCGCGUCUCCCUCCUAAGGAGACGACUACGGGUUCGAGUCCCGUAAGGAACG [C5A A21C A43C G48A C66A]: at most 0.5; GUUCGGUUCGCGUAAUGGUAACGCGUCUCCCUCCUAAGGCGAAGACUGCGGGUUCGAAUCCCGUACGGAACG [C5G G9C A40C G58A]: at most 0.5.

Turning to GUUCCGUUGGCGUAAUGGUAACGCGUCUCCCUCCUAAGGAGAAGACUGCCGGUUCGGGUCCCGUACGGAACG [G50C A57G], the yeast fitness stood at 0.789. Next, GUUCCGUUGGCGUAAUGGUAACGCGUCACCCUCCUAAGGAGAAGCAUGCGGGUUCGAGUCCCGUACGGAACG [U28A A45C C46A]: at most 0.5.

On to GUUCCGUAGGCGUAAUGGUAACGCGACUCCCUCCUAAGGAGAAGACUGCGGGUUGGAGUCCCGUACGGAACG [U8A U26A C55G], for which the yeast fitness is at most 0.5. Then GUUCCGUUGGCGUAAUGGUUACGCGUCUCCCUCAUAAGGAGAAGACUGCGGGUUCGAGUCCUGUACGGAACG [A20U C34A C62U], with 0.542; and GUUCCGUUGGCGUAAUGGUGACGCGUCUCCCUCCUAAGGAGAAAACUGCGGGUCCGAGUCCCGUACGGAACG [A20G G44A U54C], with 0.712; and GUUCCGUUGGCGUAAUGGUAACGCGUAUCCCUCCUAAGGAGACGACUGCGGGUUCGAGUCCCGUAUGGAACG [C27A A43C C66U], with 0.709.

As to GUUCCGAUGGCGUAAUGGUAACGCGUCUCACUCCUAAGGAGAAGACUGCGAGUUCGAGUCCCGUACGGAACG [U7A C30A G51A], the yeast fitness was at most 0.5.

GUUCCGUUGGCGUAAUGGUAACGCGUUUCCCUCCUAAGGAGAAGAUUGCGGGUUCGAGUCCCGUACGGCACG [C27U C46U A69C]: the yeast fitness was 0.776. Then GUUCCGUUGGCGUAAGGGUAACGCGUCUCCCUCCUAAGGAGAAGACUGCGGGUUCGAGUCCCGUACUGAACG [U16G G67U], with 0.774.

For the variant GUUGUGUUGGCGUAAUGGUAACGCGUCUCCCUCCUAAGGAGAAGACAGCGGGUUUGCGUCCCGUACGGAACG [C4G C5U U47A C55U A57C], the yeast fitness is at most 0.5. Then GUUCCGUUGGCGUAAUGGUAACGCGUCUCCCUCAUAAGGAGAAGACUGCGGGUUCGGGUCCCGUACGGAACG [C34A A57G], with 0.715.

Consider GUUCCGUUGGCGUAUUGGUAACGCGUCUCCCUCCUAAGGAGUAGAGUGCGGGUUCGAGUCGCGUACGGAACG [A15U A42U C46G C61G], for which the yeast fitness was found to be 0.652.

On to GUUCCGUUGGCGUAAUGGUAACGCGUCUCCCUCCUAUGGAGAAGACUGCGGGUUCGAGUCCCGUACGCAACG [A37U G68C], for which the yeast fitness amounted to 0.837. Next, GUUCCGUUGGCGUAAUGGUAAUGCGUUUCCCUCCUAAGGAGAAGACUGCGGGUUCGAGUCCCGUACGGAACG [C22U C27U]: 0.713; GUUCCGUUGGCGUAAUGGUAACGCGUCUCCCUCCUAAGGAGAAGACUGCGGGUUAGAGUCCCGUACAGAACG [C55A G67A]: 0.658; GUUCCAUUGGCGUAAUGGUAACGCGUCUCCAUCCUAAGGAGAAGACUGCGCGUUGGUGUCCCGUAUGGAACG [G6A C31A G51C C55G A57U C66U]: at most 0.5. Next, GUUCCGUUGGCGUCAUGGUAACGCGUCGCCCUCCUAAGGAGAAGACUGCGGGUUCGAGUCCCGUACGGAACG [A14C U28G]: 0.625. Next, GUUCCGUUGGCGUAAUGGUAACGCGUCUCCCUCCUCAGGAGAAGACUGCCGGCUCGAGUCCCGUACGGAACG [A36C G50C U53C]: at most 0.5; GUUCCGUUGGCGUAAUGGUAACGCGUCUCCCUCCUAAGGAGAAGGCUGCGGGUUCGAGUCCCGUACGCAACG [A45G G68C]: 0.695; GUUCCAUUGGCGUAAUGGUAACGCGUCUCCCUCCUAAGGAGAAGACUGCGGGUUCGAGUCCCGUAUAGAACG [G6A C66U G67A]: 0.661. In the case of GUUUCGUUGGCGUAAUGGUAAUGCGUCUCCCUUCUAAGGAGCAGACUGCGGGUUCGGGUCCCGUACGGAACG [C4U C22U C33U A42C A57G], the yeast fitness is at most 0.5. Then GUUCCGUUGGCGUAAUGGUAACGCGUCUCCCUCAUAAGGAGAAGACUGCGGGUUUGAGUCCCGUACGGAACG [C34A C55U], with 0.524. Regarding GUUCCCUCGGCGUAAUGGUAACGCGUCUCCCUCCUAAGGACAAGACUGCGCGUUCGAGUCCCGUACGGAACG [G6C U8C G41C G51C], the yeast fitness is at most 0.5. Consider GUUCCGUUGGCGAAAUGGUAACGCGUCUCUCUCCUAAGGAGAAGACUGCGGGUUGGACUCCCGUACGGAACG [U13A C30U C55G G58C], for which the yeast fitness was 0.56.
